Compound activity: PubChem BioAssay, Columbia University Molecular Screening Center
INS promoter act = TRM-6 insulin promoter activation; actives 0.81% (n = 130,000); AID 1296; activation, % at 2 µM; TRM-6 cells, insulin promoter eGFP reporter, imaging; plate-scaled: unstimulated 0, stimulated control 100;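 active = activation at 2 µM above a set limit, confirmed on inspection of the cell images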;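 also: share of cells whose green reporter signal exceeds an intensity cutoff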
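System – human fetal islet-derived TRM-6 cells with tamoxifen-inducible insulin promoter–eGFP reporter · Amount – 1,000 cells per well · Schedule – overnight tamoxifen, then two-day compound incubation at 37 °C · Detection – high-content imaging of fixed cells with Hoechst nuclear stain · Read-out – percent cells above green-intensity threshold, converted to percent activation versus plate controls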
The depositor's hits bear a star. Shown is part of a subset that was picked to be rich in hits.

SMILES	INS promoter act
Cc1ccccc1C(=O)N1CCC(C(=O)Nc2ccc3c(c2)OCO3)CC1	-7
CCN(C(=S)NC(=O)c1ccccc1Br)C1CCCCC1	-8
C=CCn1c(-c2ccc(Cl)cc2)cnc1SC(C)C(=O)NC(N)=O (centres undefined)	357*
CC12CCC(C(=O)Nc3ccccc3N3CCOCC3)(CC1=O)C2(C)C (centres undefined)	8
CCOC(=O)Cc1csc(NC(=S)NC(=O)c2cccc([N+](=O)[O-])c2)n1	147
Cc1nn(-c2cc(N3CCCC3)ccc2[N+](=O)[O-])c(=O)c2ccccc12	134*
CCOC(=O)c1c(-c2ccncc2)csc1N	460*
CCOC(=O)c1sc2nc(-c3cccnc3)ccc2c1N	-71
COc1ccccc1N1CCN(C(CNS(=O)(=O)c2ccccc2)c2cccnc2)CC1 (centres undefined)	-10
Cc1ccc(C2=NN(CC(=O)NCc3ccccn3)C(=O)CC2)cc1	5
Cc1cc(NC(=O)COC(=O)c2oc3c(ccc4ccccc43)c2C)no1	415*
CCOC(=O)C1CCCN(C(=O)CCc2ccccc2)C1 (centres undefined)	-78
Cc1nn(-c2ccccc2)c(C)c1/C=N/n1c(-c2ccc(Cl)cc2)n[nH]c1=S	0
Cc1ccc(C2C(C#N)=C(N)Oc3c2sc2ccccc32)o1 (centres undefined)	-8
Cc1cccc(NC(=S)N/C(=N/S(=O)(=O)c2ccccc2)c2ccccc2)c1	-8
C#CCCCCCCC#CCN(C)C	0
CCOC(=O)COn1c(=O)c(-c2ccc(OC)c(OC)c2)[n+]([O-])c2ccccc21	0
CCOc1ccc2c(c1)-c1c(ssc1=S)C(C)(C)N2C(=O)c1ccco1	-7
COc1cc(OC)c(OC)cc1CNc1cc(C)ccc1OC	9
Cc1cc(F)c(F)c(C(=O)N2C(C)CCCC2C)c1Cl (centres undefined)	110
Clc1ccccc1-c1nnc(-c2cccs2)o1	0
O=C(CCN1CCN(S(=O)(=O)c2ccc(Br)cc2)CC1)Nc1ccccc1F	0
Cc1ccc(NC(=O)NNC(=O)c2cccs2)cc1	-3
COc1ccccc1NS(=O)(=O)c1cc(C)ccc1C	10
N#Cc1c(Sc2ncc(C(F)(F)F)cc2Cl)nsc1C/C=N\OCc1c(F)cccc1Cl	543*
SMILES	INS promoter act
COCc1cc(C)nc(N2CCNCC2)c1C#N	8
COC(=O)CCSCC(=O)N1N=C(c2ccc(Br)cc2)CC1c1cccc(OC)c1OC (centres undefined)	387*
Cc1cc(NCCO)nc(-n2nc(C)cc2C)n1	-79
COc1cc(C2C(C#N)=C(N)OC3=C2C(=O)CC(C)(C)C3)ccc1OC(=O)N1CCOCC1 (centres undefined)	600*
CC(=NCc1cccc(Cl)c1)c1nc(-c2ccco2)oc1O	129
Cc1cc(Nc2ccccc2)n(CCO)n1	543*
O=C(O)CCSc1nnc(SCC(=O)NCC(F)(F)F)s1	9
CS(=O)(=O)c1cc([N+](=O)[O-])c(Sc2nc3ccccc3[nH]2)c([N+](=O)[O-])c1	-9
C=CCNCC(=O)NN=C(c1ccccc1)c1ccccc1	3
CN(C)S(=O)(=O)c1ccc(C(=O)Nc2nc(-c3cc4ccccc4o3)cs2)cc1	8
COc1ccc(OC)c(NS(=O)(=O)c2ccc(NC(=O)c3ccc(NS(C)(=O)=O)cc3)cc2)c1	2
COc1ccc(CCNC(=O)c2cc(S(=O)(=O)N3CCC4(CC3)OCCO4)ccc2F)cc1OC	0
COc1cc(/C=N/NC(=O)c2ccc(-c3ccccc3)cc2)cc(OC)c1OC	443*
CN(C)c1ccc(/C=N/NC(=O)C(=O)/C=C2\NC3(CCCC3)Cc3ccccc32)cc1	-8
CCOC(=O)c1ccc(CNCc2ccc(Br)cc2)cc1	0
S=C(c1ccc(-c2ccccc2Cl)o1)N1CCOCC1	7
Cc1ccc(C(=O)C(OC(=O)CNC(=O)c2ccc(Cl)cc2)c2ccccc2)cc1 (centres undefined)	3
Cc1cccc(Nc2ccccc2C(=O)O)c1C	5
O=C(CN1C2=NCCCN2c2ccccc21)c1cccc(Br)c1	-8
O=C(COC(=O)CNC(=O)c1ccccc1F)Nc1cccc(S(=O)(=O)N2CCCCCC2)c1	114
Cc1cccc(N(C(=O)Cn2nnc3ccccc32)C(C(=O)NCc2ccco2)c2ccncc2)c1C (centres undefined)	9
CCN1C(=O)/C(=C\c2ccc3c(c2)OCO3)C(C(=O)OC)=C1C	4
CC(=O)N1C(=S)NC(=O)/C1=C1/C(=O)N(CC(=O)Nc2cccc(C)c2)c2ccccc21	108*
CCN(CC)C(=O)C12CC3CC(CC(Br)(C3)C1)C2	-3
CC(C)CCN1C(=O)c2ccccc2C1C(=O)NCc1cccnc1 (centres undefined)	0
SMILES	INS promoter act
COc1cc(C(C(=O)NCc2ccccc2)N(Cc2ccco2)C(=O)c2cnccn2)cc(OC)c1OC (centres undefined)	-4
CC1(C)OC(c2ccccc2)=C/C(=C/C=N/NC(=O)c2ccncc2)O1	8
CCN(CC)C(=O)C1CCCN(C(=O)Nc2ccccc2)C1 (centres undefined)	-7
Cc1cc(C)n(CCCN2C(=O)c3cccc4cccc(c34)C2=O)n1	9
O=[N+]([O-])c1ccc(N/N=C/c2ccc[nH]2)cc1	245*
O=C(COC(=O)C1CCCCC1)Nc1ccccc1OC(F)F	122
C=CCn1c(SCC(=O)Nc2ccc(C(=O)OC(C)C)cc2)nnc1-c1cccs1	0
CCCNC(=O)Cn1c(=O)/c(=C\c2ccc(-c3ccc([N+](=O)[O-])cc3)o2)s/c1=C\C(=O)C(C)(C)C	270*
CCOC(=O)c1ccc(N=Nc2c(C)c(C#N)c(O)[nH]c2=O)cc1	0
NC(=O)C1CCN(C(=O)c2ccco2)CC1	-5
COCCNC(=O)CCCC(=O)NCCOC	3
Cc1cc(Nc2ccccc2)n(C(=O)c2ccccc2)n1	6
COc1ccc2oc3ccc(OC)cc3c(=O)c2c1	145*
CS(=O)(=O)N1CCC(C(=O)N2CCN(Cc3ccccc3)CC2)CC1	438*
Cc1cc(C)c(OCC(=O)Nc2nnn(C)n2)c(Br)c1	77*
CCNc1nc(NCC)n2c(SCC(=O)Nc3ccc(C(F)(F)F)cc3[N+](=O)[O-])nnc2n1	6
Cc1cc(C)n2nc(N)c(N=Nc3cccc(Cl)c3)c2n1	-62
CCc1ccc(NC(=O)c2noc3c2CCC3)cc1	8
CC(C)C(=O)Nc1cccc(NC(=O)c2cc3ccccc3o2)c1	-79
CCOC(=O)N1CCN(C(=O)C2CCCN(S(=O)(=O)c3ccc(C)cc3)C2)CC1 (centres undefined)	0
COc1cc2c(cc1OC)C(C(=O)Nc1ccccc1N1CCN(C)CC1)C1c3ccccc3CCN1C2=O (centres undefined)	355*
CCOc1ccc(C(=O)OCCN(CC)CC)cc1	-80
